Data from ChEMBL document CHEMBL1126263, “Development of high-affinity 5-HT3 receptor antagonists. 2. Two novel tricyclic benzamides” (J Med Chem, 1992).

Experiments:
Type in all cases: functional
Mustela putorius furo [1] = test: Antiemetic potency was tested against cisplatin-induced emetic latency period in ferret after oral administration
Summary of the method: (§1)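 Ferret cisplatin-emesis model, iv or po pretreatment 30 or 60 min before cisplatin. Emetic latency read-out given as ED100, the dose raising emetic latency 100% over the control period. Based on 3–10 animals per dose, at least three per compound.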

Mustela putorius furo [2] = test: Antiemetic potency was tested against cisplatin-induced emetic episodes in ferret after oral administration
Summary of the method: (§2)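 Ferret cisplatin-emesis model. Drug given iv or po, 30 or 60 min before cisplatin. Emetic episodes counted and ED50 derived from 3–10 animals per dose, at least three per compound. Control emetic episode means were reported.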

Mustela putorius furo [3] = test: The compound was evaluated for the percentage increase in the emetic latency period to first emetic episode against cisplatin induced emesis in ferret (intravenous administration)
Summary of the method: (§3)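 Ferrets receive the test agent iv as a pretreatment before the cisplatin challenge; the table footnotes give 30 min and 60 min pretreatment times. Each dose uses 3–10 animals, with at least three doses per agent.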

Mustela putorius furo [4] = test: Ratio of number of animals protected to the number of tested against cisplatin-induced emesis in ferret upon intravenous administration; 0/3; summary of the method: as §3
Mustela putorius furo [5] = test: The compound was evaluated for the percentage reduction in the emetic episodes against cisplatin induced emesis in ferret (intravenous administration); summary of the method: as §3
Mustela putorius furo [6] = test: Ratio of number of animals protected to the number of tested against cisplatin-induced emesis in ferret upon intravenous administration; 0/5; summary of the method: as §3
Mustela putorius furo [7] = test: The compound was evaluated for the percentage reduction in the emetic episodes against cisplatin-induced emesis in ferret (intravenous administration); summary of the method: as §3
Mustela putorius furo [8] = test: Antiemetic potency against cisplatin-induced emetic latency period in ferret after intravenous administration; summary of the method: as §1
Mustela putorius furo [9] = test: The compound was evaluated for the percentage increase in the emetic latency period against cisplatin-induced emesis in ferret (oral administration)
Summary of the method: (§4)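 Ferrets dosed orally in 0.5% methylcellulose vehicle 60 min before cisplatin and observed for 240 min. Scored for complete protection (protected/tested), mean % reduction in emetic episodes and mean % increase in emetic latency. Non-vomiting animals were assigned 240 min latency. Significance versus vehicle group at p<0.05 or p<0.01.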

Mustela putorius furo [10] = test: Antiemetic potency against cisplatin-induced emetic episodes in ferret after intravenous administration; summary of the method: as §2
Mustela putorius furo [11] = test: Ratio of number of animals protected to the number of tested against cisplatin-induced emesis in ferret upon intravenous administration; 0/4; summary of the method: as §3
Mustela putorius furo [12] = test: Ratio of number of animals protected to the number of tested against cisplatin-induced emesis in ferret upon intravenous administration; 2/4; summary of the method: as §3
Mustela putorius furo [13] = test: Mean percent increase in emetic episode evaluated by giving RG 12915 (0.003 mg/kg) 60 min prior to cisplatin (orally) in ferret; summary of the method: as §4
Mustela putorius furo [14] = test: Mean percent increase in emetic episode evaluated by giving RG 12915 (0.010 mg/kg) 60 min prior to cisplatin (orally) in ferret; summary of the method: as §4
Mustela putorius furo [15] = test: Compound was evaluated for Percent protected by giving 0.5% methylcellulose 60 min prior to cisplatin (orally) in ferret; summary of the method: as §4
Mustela putorius furo [16] = test: Compound was evaluated for Percent protected by giving RG 12915 (0.003 mg/kg) 60 min prior to cisplatin (orally) in ferret; summary of the method: as §4
Mustela putorius furo [17] = test: Compound was evaluated for Percent protected by giving RG 12915 (0.010 mg/kg) 60 min prior to cisplatin (orally) in ferret; summary of the method: as §4
Mustela putorius furo [18] = test: Compound was evaluated for Percent protected by giving RG 12915 (0.03 mg/kg) 60 min prior to cisplatin (orally) in ferret; summary of the method: as §4
Mustela putorius furo [19] = test: Compound was evaluated for Percent protected by giving RG 12915 (0.1 mg/kg) 60 min prior to cisplatin (orally) in ferret; summary of the method: as §4
Mustela putorius furo [20] = test: Compound was evaluated for Percent protected by giving RG 12915 (1.0 mg/kg) 60 min prior to cisplatin (orally) in ferret; summary of the method: as §4
Mustela putorius furo [21] = test: Mean percent increase in emetic episode evaluated by giving RG 12915 (0.03 mg/kg) 60 min prior to cisplatin (orally) in ferret; summary of the method: as §4
Mustela putorius furo [22] = test: Mean percent increase in emetic episode evaluated by giving RG 12915 (0.1 mg/kg) 60 min prior to cisplatin (orally) in ferret; summary of the method: as §4
Mustela putorius furo [23] = test: Mean percent increase in emetic episode evaluated by giving RG 12915 (1.0 mg/kg) 60 min prior to cisplatin (orally) in ferret; summary of the method: as §4
Mustela putorius furo [24] = test: Ratio of no. of protected and no. of tested evaluated by giving 0.5% methylcellulose 60 min prior to cisplatin (orally) in ferret; 0/22; summary of the method: as §4
Mustela putorius furo [25] = test: Ratio of no. of protected and no. of tested evaluated by giving RG 12915 (0.003 mg/kg) 60 min prior to cisplatin (orally) in ferret; 1/4; summary of the method: as §4
Mustela putorius furo [26] = test: Ratio of no. of protected and no. of tested evaluated by giving RG 12915 (0.010 mg/kg) 60 min prior to cisplatin (orally) in ferret; 5/12; summary of the method: as §4
Mustela putorius furo [27] = test: Ratio of no. of protected and no. of tested evaluated by giving RG 12915 (0.03 mg/kg) 60 min prior to cisplatin (orally) in ferret; 4/4; summary of the method: as §4
Mustela putorius furo [28] = test: Ratio of no. of protected and no. of tested evaluated by giving RG 12915 (0.1 mg/kg) 60 min prior to cisplatin (orally) in ferret; 6/6; summary of the method: as §4
Mustela putorius furo [29] = test: Ratio of no. of protected and no. of tested evaluated by giving RG 12915 (1.0 mg/kg) 60 min prior to cisplatin (orally) in ferret; 7/10; summary of the method: as §4
Mustela putorius furo [30] = test: Mean percent reduction in emetic episode evaluated by giving RG 12915 (0.003 mg/kg) 60 min prior to cisplatin (orally) in ferret; summary of the method: as §4
Mustela putorius furo [31] = test: Mean percent reduction in emetic episode evaluated by giving RG 12915 (0.010 mg/kg) 60 min prior to cisplatin (orally) in ferret; summary of the method: as §4
Mustela putorius furo [32] = test: Mean percent reduction in emetic episode evaluated by giving RG 12915 (0.03 mg/kg) 60 min prior to cisplatin (orally) in ferret; summary of the method: as §4
Mustela putorius furo [33] = test: Mean percent reduction in emetic episode evaluated by giving RG 12915 (0.1 mg/kg) 60 min prior to cisplatin (orally) in ferret; summary of the method: as §4
Mustela putorius furo [34] = test: Mean percent reduction in emetic episode evaluated by giving RG 12915 (1.0 mg/kg) 60 min prior to cisplatin (orally) in ferret; summary of the method: as §4
Mustela putorius furo [35] = test: The compound was evaluated for the percentage increase in the emetic latency period to first emetic episode against cisplatin-induced emesis in ferret (intravenous administration); summary of the method: as §3

O=C(N[C@H]1CN2CCC1CC2)c1cc(Cl)cc2c1O[C@H]1CCC[C@H]2C1
ED100 (Mustela putorius furo [1]): >1000 µg/kg | ED50 (Mustela putorius furo [2]): > 1 mg/kg

CN1CCCC1CCNC(=O)c1cc(Cl)cc2c1OC1CCCCC21 (stereo not drawn)
Increase (Mustela putorius furo [3]): -0.9% | Ratio (Mustela putorius furo [4]): 0 | Reduction (Mustela putorius furo [5]): -38.1%

CCN(CC)CCNC(=O)c1cc(Cl)cc2c1OC1CCCCC21 (stereo not drawn)
Increase (Mustela putorius furo [3]): 6.5% | Ratio (Mustela putorius furo [6]): 0 | Reduction (Mustela putorius furo [7]): 2.2%

O=C(N[C@H]1CN2CCC1CC2)c1cc(Cl)cc2c1O[C@H]1CCC[C@@H]2C1
ED100 (Mustela putorius furo [1]): 408 µg/kg | ED50 (Mustela putorius furo [2]): 0.085 mg/kg

O=C(NC1CN2CCC1CC2)c1cc(Cl)cc2c1OC1CCCCC21 (stereo not drawn)
ED100 (Mustela putorius furo [8]): 11 µg/kg | ED100 (Mustela putorius furo [9]): 11 µg/kg | ED50 (Mustela putorius furo [10]): 6 µg/kg | ED50 (Mustela putorius furo [2]): 0.005 mg/kg

O=C(NC1CN2CCC1CC2)c1cc(Cl)cc2c1OC1CCCC2C1 (stereo not drawn)
ED100 (Mustela putorius furo [1]): 22 µg/kg | ED50 (Mustela putorius furo [2]): 0.079 mg/kg

O=C(NCCc1c[nH]cn1)c1cc(Cl)cc2c1OC1CCCCC21 (stereo not drawn)
Increase (Mustela putorius furo [3]): 27.6% | Ratio (Mustela putorius furo [11]): 0 | Reduction (Mustela putorius furo [5]): 44.4%

O=C(NCCN1CCOCC1)c1cc(Cl)cc2c1OC1CCCCC21 (stereo not drawn)
Increase (Mustela putorius furo [3]): 110.9% | Ratio (Mustela putorius furo [12]): 2 | Reduction (Mustela putorius furo [5]): 48.9%

O=C(N[C@@H]1CN2CCC1CC2)c1cc(Cl)cc2c1O[C@@H]1CCCC[C@H]21
ED100 (Mustela putorius furo [1]): 258 µg/kg | ED50 (Mustela putorius furo [2]): 0.041 mg/kg

O=C(N[C@@H]1CN2CCC1CC2)c1cc(Cl)cc2c1O[C@H]1CCC[C@@H]2C1
ED100 (Mustela putorius furo [8]): 6 µg/kg | ED100 (Mustela putorius furo [1]): 10 µg/kg | ED50 (Mustela putorius furo [10]): 9 µg/kg | ED50 (Mustela putorius furo [2]): 0.007 mg/kg

O=C(N[C@@H]1CN2CCC1CC2)c1cc(Cl)cc2c1O[C@@H]1CCC[C@H]2C1
ED100 (Mustela putorius furo [1]): 290 µg/kg | ED50 (Mustela putorius furo [2]): 0.061 mg/kg

O=C(NC1CN2CCC1CC2)c1cc(Cl)cc2c3c(oc12)CCCC3 (stereo not drawn)
ED100 (Mustela putorius furo [1]): 272 µg/kg | ED50 (Mustela putorius furo [2]): 0.033 mg/kg

O=C(N[C@H]1CN2CCC1CC2)c1cc(Cl)cc2c1O[C@@H]1CCCC[C@H]21
ED100 (Mustela putorius furo [1]): >3000 µg/kg | ED50 (Mustela putorius furo [2]): 0.084 mg/kg

O=C(N[C@H]1CN2CCC1CC2)c1cc(Cl)cc2c1O[C@H]1CCCC[C@@H]21
ED100 (Mustela putorius furo [1]): 107 µg/kg | ED50 (Mustela putorius furo [2]): 0.056 mg/kg

O=C(N[C@@H]1CN2CCC1CC2)c1cc(Cl)cc2c1O[C@H]1CCCC[C@@H]21
ED100 (Mustela putorius furo [8]): 7 µg/kg | ED100 (Mustela putorius furo [9]): 5 µg/kg | ED50 (Mustela putorius furo [10]): 4 µg/kg | ED50 (Mustela putorius furo [2]): 0.004 mg/kg | Increase (Mustela putorius furo [13]): 53% | Increase (Mustela putorius furo [14]): 105% | Protected (Mustela putorius furo [15]): 0% | Protected (Mustela putorius furo [16]): 25% | Protected (Mustela putorius furo [17]): 42% | Protected (Mustela putorius furo [18]): 100% | Protected (Mustela putorius furo [19]): 100% | Protected (Mustela putorius furo [20]): 70% | Increase (Mustela putorius furo [21]): 195% | Increase (Mustela putorius furo [22]): 195% | Increase (Mustela putorius furo [23]): 171% | Ratio (Mustela putorius furo [24]): 0 | Ratio (Mustela putorius furo [25]): 1 | Ratio (Mustela putorius furo [26]): 5 | Ratio (Mustela putorius furo [27]): 4 | Ratio (Mustela putorius furo [28]): 6 | Ratio (Mustela putorius furo [29]): 7 | Reduction (Mustela putorius furo [30]): 24% | Reduction (Mustela putorius furo [31]): 57% | Reduction (Mustela putorius furo [32]): 100% | Reduction (Mustela putorius furo [33]): 100% | Reduction (Mustela putorius furo [34]): 90%

Cn1cccc1CCNC(=O)c1cc(Cl)cc2c1OC1CCCCC21 (stereo not drawn)
Increase (Mustela putorius furo [35]): 1% | Ratio (Mustela putorius furo [11]): 0 | Reduction (Mustela putorius furo [5]): 51.7%

CN1C2CCCC1CC(NC(=O)c1nn(C)c3ccccc13)C2 (stereo not drawn) [GRANISETRON]
ED100 (Mustela putorius furo [8]): 82 µg/kg | ED100 (Mustela putorius furo [1]): 117 µg/kg

CCN(CC)CCNC(=O)c1cc(Cl)c(N)cc1OC [METOCLOPRAMIDE]
ED100 (Mustela putorius furo [8]): 2100 µg/kg | ED100 (Mustela putorius furo [1]): >5000 µg/kg

Cc1nccn1CC1CCc2c(c3ccccc3n2C)C1=O (stereo not drawn) [ONDANSETRON]
ED100 (Mustela putorius furo [8]): 15 µg/kg | ED100 (Mustela putorius furo [1]): 31 µg/kg | ED50 (Mustela putorius furo [10]): 8 µg/kg | ED50 (Mustela putorius furo [2]): 0.28 mg/kg
